# Target: T1, UniProt B2RVX8
# T1 sequence (whole entry): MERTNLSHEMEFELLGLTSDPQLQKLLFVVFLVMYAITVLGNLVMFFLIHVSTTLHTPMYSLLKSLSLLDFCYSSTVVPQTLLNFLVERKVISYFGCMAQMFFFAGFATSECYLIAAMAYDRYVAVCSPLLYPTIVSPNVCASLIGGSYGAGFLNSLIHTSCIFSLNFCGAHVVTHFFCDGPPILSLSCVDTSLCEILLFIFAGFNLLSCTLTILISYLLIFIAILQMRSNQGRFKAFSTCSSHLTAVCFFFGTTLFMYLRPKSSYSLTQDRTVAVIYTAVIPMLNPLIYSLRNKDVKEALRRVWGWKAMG
# Conditions: stereoisomer not certain
# How it was run: (§1)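 Transient luciferase assays in mammalian cell lines were common, though methods varied by source. The values come from published papers and their supplementary material, with extra details from the original authors when needed. Responsive refers to a measured signal the original authors judged statistically different from baseline, and non-responsive (inactive) to the remainder.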
# 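Further: active if original authors judged signal statistically different from baseline.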
row,Structure (SMILES),odorant receptor agonist call
1,C=CCc1ccccc1,inactive
2,O=c1cc(O)c2ccccc2o1,inactive
3,C=CCOC(=O)Cc1ccccc1,inactive
4,CCC1CCC(=O)O1 (stereo unspecified),inactive

# Target: T2, UniProt E9PVX1
# T2 sequence (whole entry): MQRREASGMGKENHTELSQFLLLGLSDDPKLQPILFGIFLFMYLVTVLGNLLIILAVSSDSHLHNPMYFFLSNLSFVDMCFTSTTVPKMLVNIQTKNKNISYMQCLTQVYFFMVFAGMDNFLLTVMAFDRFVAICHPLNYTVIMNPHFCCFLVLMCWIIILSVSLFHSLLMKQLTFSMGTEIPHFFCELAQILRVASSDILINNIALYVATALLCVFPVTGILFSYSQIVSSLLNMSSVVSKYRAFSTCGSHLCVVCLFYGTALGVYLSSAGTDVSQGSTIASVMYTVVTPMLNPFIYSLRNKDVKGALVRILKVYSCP
# Conditions: stereoisomer not certain
# How it was run: as §1
row,Structure (SMILES),odorant receptor agonist call
1,C=C(C)C1CC=C(C=O)CC1 (stereo unspecified),inactive
2,CSSC,inactive
3,CCCCC(Br)C(=O)O (stereo unspecified),inactive
4,O=c1cc(O)c2ccccc2o1,inactive
5,C=CCOC(=O)Cc1ccccc1,inactive
6,O=Cc1ccccc1,inactive
7,CCCCCCC(Br)C(=O)O (stereo unspecified),inactive
8,O=CC=Cc1ccccc1,inactive
9,O=Cc1ccc2c(c1)OCO2,inactive
10,COc1ccc(C=O)cc1,inactive
11,Oc1ccccc1Br,inactive
12,OCc1ccc2c(c1)OCO2,inactive
13,Cc1ccc(OC(=O)Cc2ccccc2)cc1,inactive
14,CC(C=O)Cc1ccc2c(c1)OCO2 (stereo unspecified),inactive

# Target: T3, UniProt E9PZ66
# T3 sequence (whole entry): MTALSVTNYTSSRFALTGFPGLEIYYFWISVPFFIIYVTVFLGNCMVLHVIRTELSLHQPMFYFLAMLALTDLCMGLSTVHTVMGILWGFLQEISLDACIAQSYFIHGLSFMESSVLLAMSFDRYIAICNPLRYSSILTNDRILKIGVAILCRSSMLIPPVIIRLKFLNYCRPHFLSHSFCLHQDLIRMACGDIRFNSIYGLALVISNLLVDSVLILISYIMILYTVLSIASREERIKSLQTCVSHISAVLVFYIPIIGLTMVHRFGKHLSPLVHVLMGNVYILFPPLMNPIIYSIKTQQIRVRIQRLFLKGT
# Conditions: stereoisomer not certain
# How it was run: as §1
row,Structure (SMILES),odorant receptor agonist call
1,C=C(C)C1CC=C(C=O)CC1 (stereo unspecified),inactive
2,CSSC,inactive
3,CCCCC(Br)C(=O)O (stereo unspecified),inactive
4,O=c1cc(O)c2ccccc2o1,inactive
5,C=CCOC(=O)Cc1ccccc1,inactive
6,O=Cc1ccccc1,inactive
7,CCCCCCC(Br)C(=O)O (stereo unspecified),inactive
8,O=CC=Cc1ccccc1,inactive
9,O=Cc1ccc2c(c1)OCO2,inactive
10,COc1ccc(C=O)cc1,inactive
11,Oc1ccccc1Br,inactive
12,OCc1ccc2c(c1)OCO2,inactive
13,Cc1ccc(OC(=O)Cc2ccccc2)cc1,inactive
14,CC(C=O)Cc1ccc2c(c1)OCO2 (stereo unspecified),inactive

# Target: T4, UniProt E9Q4X7
# T4 sequence (whole entry): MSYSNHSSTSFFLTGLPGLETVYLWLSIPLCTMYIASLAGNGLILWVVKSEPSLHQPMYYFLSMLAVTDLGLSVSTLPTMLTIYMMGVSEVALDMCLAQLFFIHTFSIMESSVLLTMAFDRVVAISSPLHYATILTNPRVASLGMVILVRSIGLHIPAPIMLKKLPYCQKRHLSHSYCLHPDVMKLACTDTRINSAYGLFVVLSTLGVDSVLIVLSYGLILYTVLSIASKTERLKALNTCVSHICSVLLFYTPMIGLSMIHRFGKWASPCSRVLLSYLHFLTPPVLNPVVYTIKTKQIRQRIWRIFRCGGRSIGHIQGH
# Conditions: stereoisomer not certain
# How it was run: as §1
row,Structure (SMILES),odorant receptor agonist call
1,C=C(C)C1CC=C(C=O)CC1 (stereo unspecified),inactive
2,CSSC,inactive
3,CCCCC(Br)C(=O)O (stereo unspecified),inactive
4,O=c1cc(O)c2ccccc2o1,inactive
5,C=CCOC(=O)Cc1ccccc1,inactive
6,O=Cc1ccccc1,inactive
7,CCCCCCC(Br)C(=O)O (stereo unspecified),inactive
8,O=CC=Cc1ccccc1,inactive
9,O=Cc1ccc2c(c1)OCO2,inactive
10,COc1ccc(C=O)cc1,inactive
11,Oc1ccccc1Br,inactive
12,OCc1ccc2c(c1)OCO2,inactive
13,Cc1ccc(OC(=O)Cc2ccccc2)cc1,inactive
14,CC(C=O)Cc1ccc2c(c1)OCO2 (stereo unspecified),inactive

# Target: T5, UniProt E9Q546
# T5 sequence (whole entry): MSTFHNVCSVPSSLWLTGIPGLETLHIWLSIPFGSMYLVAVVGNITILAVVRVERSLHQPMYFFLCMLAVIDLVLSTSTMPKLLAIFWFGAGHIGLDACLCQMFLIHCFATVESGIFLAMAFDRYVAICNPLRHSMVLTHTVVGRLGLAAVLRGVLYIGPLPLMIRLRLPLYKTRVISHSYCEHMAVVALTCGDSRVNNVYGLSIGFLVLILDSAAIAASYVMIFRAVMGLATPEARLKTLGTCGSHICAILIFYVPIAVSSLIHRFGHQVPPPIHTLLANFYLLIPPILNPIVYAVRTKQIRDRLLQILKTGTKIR
# Conditions: stereoisomer not certain
# How it was run: as §1
row,Structure (SMILES),odorant receptor agonist call
1,C=CCc1ccccc1,inactive
2,C=C(C)C1CC=C(C=O)CC1 (stereo unspecified),inactive
3,CSSC,inactive
4,CCCCC(Br)C(=O)O (stereo unspecified),inactive
5,O=c1cc(O)c2ccccc2o1,inactive
6,C=CCOC(=O)Cc1ccccc1,inactive
7,O=Cc1ccccc1,inactive
8,CCCCCCC(Br)C(=O)O (stereo unspecified),inactive
9,CCC1CCC(=O)O1 (stereo unspecified),inactive
10,O=CC=Cc1ccccc1,inactive
11,O=Cc1ccc2c(c1)OCO2,inactive
12,COc1ccc(C=O)cc1,inactive
13,Oc1ccccc1Br,inactive
14,OCc1ccc2c(c1)OCO2,inactive
15,Cc1ccc(OC(=O)Cc2ccccc2)cc1,inactive
16,CC(C=O)Cc1ccc2c(c1)OCO2 (stereo unspecified),inactive

# Target: T6, UniProt E9Q6Z7
# T6 sequence (whole entry): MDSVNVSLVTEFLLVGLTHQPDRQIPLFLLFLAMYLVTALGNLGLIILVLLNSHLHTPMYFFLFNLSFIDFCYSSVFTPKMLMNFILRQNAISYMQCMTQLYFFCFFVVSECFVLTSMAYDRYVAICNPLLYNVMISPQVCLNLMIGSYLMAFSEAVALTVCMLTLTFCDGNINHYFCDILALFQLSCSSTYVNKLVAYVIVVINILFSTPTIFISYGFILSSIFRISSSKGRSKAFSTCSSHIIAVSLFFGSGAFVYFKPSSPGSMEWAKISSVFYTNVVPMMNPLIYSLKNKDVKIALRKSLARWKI
# Conditions: stereoisomer not certain
# How it was run: as §1
row,Structure (SMILES),odorant receptor agonist call
1,C=C(C)C1CC=C(C=O)CC1 (stereo unspecified),inactive
2,CSSC,inactive
3,CCCCC(Br)C(=O)O (stereo unspecified),inactive
4,O=c1cc(O)c2ccccc2o1,inactive
5,C=CCOC(=O)Cc1ccccc1,inactive
6,O=Cc1ccccc1,inactive
7,CCCCCCC(Br)C(=O)O (stereo unspecified),inactive
8,O=CC=Cc1ccccc1,inactive
9,O=Cc1ccc2c(c1)OCO2,inactive
10,COc1ccc(C=O)cc1,inactive
11,Oc1ccccc1Br,inactive
12,OCc1ccc2c(c1)OCO2,inactive
13,Cc1ccc(OC(=O)Cc2ccccc2)cc1,inactive
14,CC(C=O)Cc1ccc2c(c1)OCO2 (stereo unspecified),inactive

# Target: T7, UniProt E9Q9Z6
# T7 sequence (whole entry): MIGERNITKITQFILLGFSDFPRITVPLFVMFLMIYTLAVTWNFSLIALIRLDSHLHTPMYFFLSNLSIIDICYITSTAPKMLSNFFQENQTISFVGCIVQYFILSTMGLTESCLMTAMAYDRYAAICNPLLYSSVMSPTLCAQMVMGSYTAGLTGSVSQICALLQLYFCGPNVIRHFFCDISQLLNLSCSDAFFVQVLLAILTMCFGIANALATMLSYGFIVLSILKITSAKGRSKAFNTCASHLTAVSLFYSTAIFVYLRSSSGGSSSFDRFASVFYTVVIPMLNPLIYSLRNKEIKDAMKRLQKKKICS
# Conditions: stereoisomer not certain
# How it was run: as §1
row,Structure (SMILES),odorant receptor agonist call
1,CC(=O)c1cc2c(cc1C)C(C)(C)C(C)CC2(C)C (stereo unspecified),active
2,Cc1c([N+](=O)[O-])c(C)c([N+](=O)[O-])c(C(C)(C)C)c1[N+](=O)[O-],active
3,CC(=O)c1cc(C(C)(C)C)cc2c1CCC2(C)C,inactive

# Target: T8, UniProt K7N609
# T8 sequence (whole entry): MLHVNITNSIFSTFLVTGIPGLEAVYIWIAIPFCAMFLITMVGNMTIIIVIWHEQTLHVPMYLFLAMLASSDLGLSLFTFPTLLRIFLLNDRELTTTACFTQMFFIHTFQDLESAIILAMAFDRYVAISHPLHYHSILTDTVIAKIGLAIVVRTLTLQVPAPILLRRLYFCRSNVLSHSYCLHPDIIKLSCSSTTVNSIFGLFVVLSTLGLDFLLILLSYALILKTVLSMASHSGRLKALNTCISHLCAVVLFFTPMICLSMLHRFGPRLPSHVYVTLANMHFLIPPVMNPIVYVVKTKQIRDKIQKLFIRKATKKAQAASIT
# Conditions: stereoisomer not certain
# How it was run: as §1
row,Structure (SMILES),odorant receptor agonist call
1,C=CCc1ccccc1,inactive
2,O=c1cc(O)c2ccccc2o1,inactive
3,C=CCOC(=O)Cc1ccccc1,inactive
4,CCC1CCC(=O)O1 (stereo unspecified),inactive

# Target: T9, UniProt L7MU75
# T9 sequence (whole entry): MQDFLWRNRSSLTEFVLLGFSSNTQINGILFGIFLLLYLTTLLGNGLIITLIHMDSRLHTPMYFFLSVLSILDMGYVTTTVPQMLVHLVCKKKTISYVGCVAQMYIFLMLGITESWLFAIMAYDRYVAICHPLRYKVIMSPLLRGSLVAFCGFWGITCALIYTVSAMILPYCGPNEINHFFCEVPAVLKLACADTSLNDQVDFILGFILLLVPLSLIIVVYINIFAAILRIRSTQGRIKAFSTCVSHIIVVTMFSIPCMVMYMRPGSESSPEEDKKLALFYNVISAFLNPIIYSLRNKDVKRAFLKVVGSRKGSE
# Conditions: stereoisomer not certain
# How it was run: as §1
row,Structure (SMILES),odorant receptor agonist call
1,C=C(C)C1CC=C(C=O)CC1 (stereo unspecified),inactive
2,CSSC,inactive
3,CCCCC(Br)C(=O)O (stereo unspecified),inactive
4,O=c1cc(O)c2ccccc2o1,inactive
5,C=CCOC(=O)Cc1ccccc1,inactive
6,CCCCCCC(Br)C(=O)O (stereo unspecified),inactive
7,CCC1CCC(=O)O1 (stereo unspecified),inactive
8,O=CC=Cc1ccccc1,inactive
9,COc1ccc(C=O)cc1,inactive
10,Oc1ccccc1Br,inactive
11,OCc1ccc2c(c1)OCO2,inactive
12,Cc1ccc(OC(=O)Cc2ccccc2)cc1,inactive
13,CC(C=O)Cc1ccc2c(c1)OCO2 (stereo unspecified),inactive

# Source: the M2OR odorant receptor database
